# Laboratory results from PubChem BioAssay AID1483 (NMMLSC, 2009).
# The other results are listed elsewhere or left out. Unmarked numbers belong to inactive results.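 How the source made its calls: active means fluorescence beyond the plate control mean plus 3 SD, with a fluorescence-to-maximum score over 2 (cut at about 25 in these data); inactive means the rest.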
# Test: compound autofluorescence in ABCB1-expressing CCRF-Adr cells, confirmation, artefact control for ABC transporter inhibitor project, cell-based, 488/530 nm, flow cytometry (AID 1483)
# Settings: compound autofluorescence 488/530 nm, at 6.6 µM, hits give high values
# Outline: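 Test system: drug-resistant CCRF-Adr cells; Quantity: 3 million cells per mL, final in well; Benchmarks: DMSO control wells; Incubation: 10 min rotation at 25 °C; Compound: single test compound dose, 6.6 µM final; Probe or stimulus: no JC-1 substrate added, compound fluorescence only; Technique: flow cytometry, median green fluorescence at 530 ± 20 nm.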
smiles,measurement,value
COC(=O)COc1cc(C)cc2oc(=O)c3c(c12)CCCC3,fluorescence,2.91
